A short description of data set [1]: Stability in human microsomes assessed as unbound intrinsic clearance. Type of data set: ADME, Microsome. The method, boiled down: (§1)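 Unbound intrinsic clearance measured in human and mouse liver microsomes, expressed in L/h/kg. Values are geometric means of at least two separate runs.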
Data set [2] is described as follows: Stability in mouse microsomes assessed as unbound intrinsic clearance. Type of data set: ADME, Microsome. The method, boiled down:
as §1

The target of data set [3] is T1, Nuclear receptor ROR-gamma (Homo sapiens, UniProt P51449).
T1 sequence (P51449 whole entry): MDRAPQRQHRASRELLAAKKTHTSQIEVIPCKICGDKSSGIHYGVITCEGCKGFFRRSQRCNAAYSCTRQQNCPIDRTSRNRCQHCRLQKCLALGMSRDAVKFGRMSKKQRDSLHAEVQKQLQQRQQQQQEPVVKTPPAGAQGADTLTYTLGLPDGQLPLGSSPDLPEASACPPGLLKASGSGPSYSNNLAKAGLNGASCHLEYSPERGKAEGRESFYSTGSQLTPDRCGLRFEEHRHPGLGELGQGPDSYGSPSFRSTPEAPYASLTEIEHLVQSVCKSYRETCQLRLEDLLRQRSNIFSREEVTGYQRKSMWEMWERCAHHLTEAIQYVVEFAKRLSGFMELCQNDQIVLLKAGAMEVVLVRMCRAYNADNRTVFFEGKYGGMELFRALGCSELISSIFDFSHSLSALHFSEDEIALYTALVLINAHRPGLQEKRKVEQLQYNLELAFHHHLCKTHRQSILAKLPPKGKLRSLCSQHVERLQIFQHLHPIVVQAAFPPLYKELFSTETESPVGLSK
As to the kind of experiment: Inverse agonist activity at pSG5GAL4-DBD/LBD fused human RORgamma receptor expressed in COS7 cells co-expressing 5 copies of GAL4 response element after 18 hrs by luciferase reporter gene based assay. It counts as cell-based. For orientation: In a reporter assay the amount or activity of a reporter protein is the signal.

Data set [4] deals with T1, Nuclear receptor ROR-gamma. The experiment in a line: Inverse agonist activity at RORgamma in human CD4+ T cells assessed as inhibition of IL17A secretion after 72 hrs by ELISA. It counts as cell-based, CD4+ve Th. For orientation: ELISA stands for enzyme-linked immunosorbent assay.
For data set [5], the system named is Mus musculus. As to the kind of experiment: Immunosuppressive activity in po dosed PLP (139 to 151 residues)-induced experimental autoimmune encephalomyelitis mouse model assessed as incidence of disease administered twice starting from immunization relative to control. It counts as functional. The method, boiled down: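 EAE induced in mice by immunization with proteolipid protein peptide PLP139-151; ascending paralysis develops 10–12 days post-immunization. Compound dosed orally b.i.d. starting from immunization. Disease onset/incidence scored relative to control.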

What is called EC50 is the concentration that produces a half-maximal response.

As to `CNC(=O)[C@@H]1CCCN1S(=O)(=O)c1ccc(Cl)c(COc2cccc3c(-c4ccncc4)cc(C)nc23)c1Cl`, the CL free in data set [1] stood at 217 mL/min/kg; in data set [2], 550 mL/min/kg.

For `CNC(=O)[C@@H]1CCCN1S(=O)(=O)c1ccc(Cl)c(COc2cccc3c(OCc4ccccc4)cc(C(C)C)nc23)c1Cl`, the CL free amounted to 667 mL/min/kg in data set [1] and 1220 mL/min/kg in data set [2].

As to `CNC(=O)[C@@H]1CCCN1S(=O)(=O)c1ccc(Cl)c(COc2cccc3c(-n4ccnc4)cc(C(C)C)nc23)c1Cl`, the CL free stood at 33 mL/min/kg in data set [1] and 130 mL/min/kg in data set [2]. This compound also gave an EC50 in data set [3] of 520 nM.

Regarding `CNC(=O)[C@@H]1CCCN1S(=O)(=O)c1ccc(Cl)c(COc2cccc3c(-c4ccccc4)cc(C)nc23)c1Cl`, the figures for the EC50 in data set [4] and in data set [3] were 890 nM and 320 nM, respectively.

For the compound `CNC(=O)[C@@H]1CCCN1S(=O)(=O)c1ccc(Cl)c(COc2cccc3c(-c4cncn4C)cc(C)nc23)c1Cl`, the CL free in data set [1] was 33 mL/min/kg; in data set [2], 120 mL/min/kg. Moreover, the EC50 was found to be 1390 nM in data set [4] and 1510 nM in data set [3].

With `CCN(c1ccc(C(O)(C(F)(F)F)C(F)(F)F)cc1)S(=O)(=O)c1ccccc1`, the EC50 in data set [4] came to 930 nM; in data set [3], 1080 nM.

Take `Cc1cc(C(F)(F)F)c2cccc(OCc3c(Cl)ccc(S(=O)(=O)N4CCCC4)c3Cl)c2n1`: the CL free in data set [1] worked out at 233 mL/min/kg; in data set [2], 967 mL/min/kg.

On to `CNC(=O)[C@@H]1CCCN1S(=O)(=O)c1ccc(Cl)c(COc2cccc3c(-n4ccnc4)cc(C)nc23)c1Cl`, for which the CL free in data set [1] turned out to be 33 mL/min/kg; in data set [2], 267 mL/min/kg. The results for the EC50 in data set [4] and in data set [3] were 3000 nM and 1360 nM, respectively.

On to `Cc1cc(C(F)(F)F)c2cccc(OCc3c(Cl)ccc(S(=O)(=O)N4CCC[C@H]4C(N)=O)c3Cl)c2n1`, for which the CL free in data set [1] came to 167 mL/min/kg; in data set [2], 12600 mL/min/kg. Besides, the values for the EC50 in data set [4] and in data set [3] were 470 nM and 440 nM, respectively.

As to `Cc1cc(C(F)(F)F)c2cccc(OCc3c(Cl)ccc(S(=O)(=O)N4CCC(CCO)CC4)c3Cl)c2n1`, the CL free in data set [1] came out at 367 mL/min/kg; in data set [2] it was 1080 mL/min/kg. In data set [3], this compound displayed an EC50 of 390 nM.

As for `CNC(=O)[C@@H]1CCCN1S(=O)(=O)c1ccc(Cl)c(COc2cccc3c(-c4ccccn4)cc(C)nc23)c1Cl`, the CL free in data set [1] stood at 183 mL/min/kg; in data set [2], 733 mL/min/kg.

On to `CNC(=O)[C@@H]1CCCN1S(=O)(=O)c1cccc(COc2cccc3c(C(F)(F)F)cc(C)nc23)c1`, for which the CL free stood at 50 mL/min/kg in data set [1] and 767 mL/min/kg in data set [2]. Besides, the EC50 in data set [3] was above 10000 nM.

On to `CCc1cc(C(F)(F)F)c2cccc(OCc3c(Cl)ccc(S(=O)(=O)N4CCC[C@H]4C(=O)NC)c3Cl)c2n1`, for which the CL free is 300 mL/min/kg in data set [1] and 1280 mL/min/kg in data set [2]. The EC50 in data set [4] worked out at 210 nM; in data set [3], 350 nM.

For `Cc1cc(C(F)(F)F)c2cccc(OCc3c(Cl)ccc(S(=O)(=O)N4CCC(C#N)CC4)c3Cl)c2n1`, the CL free in data set [1] was found to be 433 mL/min/kg; in data set [2], 1720 mL/min/kg. In addition, the EC50 in data set [3] is 760 nM.

Regarding `CNC(=O)[C@@H]1CCCN1S(=O)(=O)c1ccc(Cl)c(COc2cccc3c(-c4ccncc4)cc(C(C)C)nc23)c1Cl`, the CL free is 333 mL/min/kg in data set [1] and 633 mL/min/kg in data set [2]. Besides, the EC50 in data set [4] turned out to be 1830 nM; in data set [3], 220 nM.

Turning to `Cc1cc(C(F)(F)F)c2cccc(OCc3c(Cl)ccc(S(=O)(=O)N4CCCCC4)c3Cl)c2n1`, the results for the CL free in data set [1] and in data set [2] were 233 mL/min/kg and 1000 mL/min/kg, respectively.

As for `CNC(=O)[C@@H]1CCCN1S(=O)(=O)c1ccc(Cl)c(COc2cccc3c(-n4ccnc4)cc(C(F)(F)F)nc23)c1Cl`, the CL free in data set [1] came out at 17 mL/min/kg; in data set [2], 130 mL/min/kg. For the same compound, the results for the EC50 in data set [4] and in data set [3] were 3320 nM and 170 nM, respectively.

In the case of `Cc1cc(C(F)(F)F)c2cccc(OCc3c(Cl)ccc(S(=O)(=O)N4CCC[C@H]4C(=O)O)c3Cl)c2n1`, the CL free in data set [1] worked out at 8.3 mL/min/kg; in data set [2] it was 13 mL/min/kg. This compound showed a 50% effective concentration (EC50) in data set [3] of 1390 nM.

For the compound `CCCCCCCCc1ccc(CCC(N)(CO)CO)cc1` [FINGOLIMOD], in data set [5], the Activity stood at 0%.

Consider `CNC(=O)[C@@H]1CCCN1S(=O)(=O)c1ccc(Cl)c(COc2cccc3c(-c4nccn4C)cc(C)nc23)c1Cl`, for which the CL free in data set [1] stood at 120 mL/min/kg; in data set [2], 917 mL/min/kg. The compound also registered an EC50 in data set [3] above 10000 nM.

Turning to `Cc1cc(C(F)(F)F)c2cccc(OCc3c(Cl)ccc(S(=O)(=O)N4CCC[C@H]4CO)c3Cl)c2n1`, the CL free in data set [1] is 250 mL/min/kg; in data set [2], 1630 mL/min/kg. Further, the EC50 in data set [4] was 830 nM; in data set [3], 960 nM.

`Cc1cc(C(F)(F)F)c2cccc(OCc3c(Cl)ccc(S(=O)(=O)N4C[C@@H](C)O[C@@H](C)C4)c3Cl)c2n1`: the CL free in data set [1] is 317 mL/min/kg; in data set [2] it was 933 mL/min/kg. The EC50 in data set [3] is 220 nM.

With `CNC(=O)[C@@H]1CCCN1S(=O)(=O)c1ccc(Cl)c(COc2cccc3c(OCc4ccccc4)cc(C)nc23)c1Cl`, the CL free in data set [1] worked out at 467 mL/min/kg; in data set [2], 1820 mL/min/kg. Moreover, a half-maximal effect in data set [3] (EC50) was put at 880 nM.

With `CNC(=O)[C@@H]1CCCN1S(=O)(=O)c1ccc(Cl)c(COc2cccc3c(-c4cccnc4)cc(C)nc23)c1Cl`, the CL free worked out at 233 mL/min/kg in data set [1] and 700 mL/min/kg in data set [2]. The EC50 was found to be 1010 nM in data set [4] and 100 nM in data set [3].

For `CNC(=O)[C@@H]1CCCN1S(=O)(=O)c1ccc(Cl)c(COc2cccc3c(C(F)(F)F)cc(C)nc23)c1Cl`, the figures for the CL free in data set [1] and in data set [2] were 250 mL/min/kg and 1380 mL/min/kg, respectively.

As for `CNC(=O)[C@@H]1CCCN1S(=O)(=O)c1ccc(Cl)c(COc2cccc3c(C(F)(F)F)cc(C(C)C)nc23)c1Cl`, the CL free in data set [1] came to 500 mL/min/kg; in data set [2], 1630 mL/min/kg. In addition, the EC50 in data set [4] stood at 770 nM; in data set [3], 170 nM.

Take `COC[C@@H]1CCCN1S(=O)(=O)c1ccc(Cl)c(COc2cccc3c(C(F)(F)F)cc(C)nc23)c1Cl`: the CL free in data set [1] worked out at 450 mL/min/kg; in data set [2], 1620 mL/min/kg. Also, the EC50 in data set [4] and in data set [3] was 160 nM throughout.

Take `Cc1cc(C(F)(F)F)c2cccc(OCc3c(Cl)ccc(S(=O)(=O)N4CC[C@@H](N(C)C)C4)c3Cl)c2n1`: the figures for the CL free in data set [1] and in data set [2] were 167 mL/min/kg and 867 mL/min/kg, respectively. The half-maximal effective concentration (EC50) in data set [3] was 910 nM.

(Values after ChEMBL document CHEMBL4665652, “Discovery of novel quinoline sulphonamide derivatives as potent, selective and orally active RORγ inverse agonists” (Bioorg Med Chem Lett, 2019).)
